The assay concerns the target T1, PAP(248–286) (Homo sapiens, UniProt P15309).
T1 sequence (P15309 248-286): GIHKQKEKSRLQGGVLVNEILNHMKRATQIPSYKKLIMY
The assay can be described thus: isothermal titration calorimetry. It counts as binding. The essentials:
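Freshly prepared monomeric peptide (600 μM) in deionized water brought to 1× PBS was titrated from the syringe into a low-volume nano-ITC cell holding the test compound (80 μM). The compound was neutralised with NaOH to physiological pH and diluted in water/PBS. Both solutions were degassed 10 min at 37 °C. Heats and enthalpies were fitted with an independent binding model.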
On the technique in general: ITC needs no label: the signal is the heat of the interaction.

In general, Kd refers to the concentration at which binding is half-saturated. High values mean a looser complex, low ones a tighter complex.

As to `O=C1O[C@H]([C@@H](O)CO)C(O)=C1O` [ascorbic acid], the Kd stood at 8.59 µM.

For the origin of these results see PMC8496042 (RSC Chemical Biology, 2021).
